{"source": "paper PMC7680388", "about": "(Cell chemical biology, 2020)", "molecules": {"B1": {"name": "Rpn13Q337A/Q338A: Rpn13 double mutant defective in Uch37 activation, FLAG-tagged, expressed from plasmid (protein, UniProt Q16186 2-407, looked up, variant Q337A Q338A)", "Proteasomal ubiquitin …": "TTSGALFPSLVPGSRGASNKYLVEFRAGKMSLKGTTVTPDKRKGLVYIQQTDDSLIHFCWKDRTSGNVEDDLIIFPDDCEFKRVPQCPSGRVYVLKFKAGSKRLFFWMQEPKTDQDEEHCRKVNEYLNNPPMPGALGASGSSGHELSALGGEGGLQSLLGNMSHSQLMQLIGPAGLGGLGGLGALTGPGLASLLGSSGPPGSSSSSSSRSQSAAVTPSSTTSSTRATPAPSAPAAASATSPSPAPSSGNGASTAASPTQPIQLSDLQSILATMNVPAGPAGGQQVDLASVLTPEIMAPILANADVQERLLPYLPSGESLPQTADEIQNTLTSPQFAAALGMFSAALASGQLGPLMCQFGLPAEAVEAANKGDVEAFAKAMQNNAKPEQKEGDTKDKKDEEEDMSLD", "modifications": "FLAG tag"}}, "key": {"SK-MEL-5 cells": {"test_system": "SK-MEL-5 cells", "format": "cell-based, Homo sapiens", "conditions": "endogenous Rpn13 depleted by UTR siRNA; Fig. 6E", "summary_of_the_method": "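SK-MEL-5 endogenous Rpn13 was depleted with UTR-targeting siRNA (50 nM) for 24 h. Cells at 70–80% confluency were then transfected with 2 μg wild-type or Q337A/Q338A FLAG-Rpn13 plasmid (Omnifect) per 6-well. Test compound was given at graded concentrations for 24 h. CellTiter-Glo 2.0 luminescence was normalized to vehicle, in technical triplicate and biological duplicate, with SD reported.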"}, "Uch37": {"target": "T1, Uch37 (Homo sapiens, UniProt Q9Y5K5)", "T1 sequence (Q9Y5K5 1-329)": "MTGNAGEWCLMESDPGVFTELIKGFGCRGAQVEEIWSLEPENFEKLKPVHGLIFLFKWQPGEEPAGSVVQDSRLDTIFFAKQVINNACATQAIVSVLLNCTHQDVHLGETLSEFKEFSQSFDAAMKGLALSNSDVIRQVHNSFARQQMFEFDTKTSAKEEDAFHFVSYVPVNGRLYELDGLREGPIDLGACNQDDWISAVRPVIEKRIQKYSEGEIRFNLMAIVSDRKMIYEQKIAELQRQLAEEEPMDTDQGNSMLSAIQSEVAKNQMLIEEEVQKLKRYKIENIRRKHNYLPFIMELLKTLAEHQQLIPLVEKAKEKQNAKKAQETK", "conditions": "ref VanderLinden et al., 2015; cited from earlier work"}, "Rpn13-Uch37 interaction": {"test_system": "Rpn13-Uch37 interaction", "conditions": "ref VanderLinden et al., 2015; cited from earlier work"}}}
{"molecule": "B1", "values": [{"measurement": "viability upon expression of Rpn13 double mutant", "setting": "SK-MEL-5 cells", "value": "no significant effect on viability"}, {"measurement": "stimulation of Uch37 relative to wild-type Rpn13", "setting": "Uch37", "value": "about 30%"}, {"measurement": "effect of mutations on physical interaction with Uch37", "setting": "Rpn13-Uch37 interaction", "value": "the mutations do not affect the physical interaction of the two proteins"}]}
